Assay results pooled from the literature.
Each line is one published result; the experiments were not run side by side.
Target: Serine/threonine-protein kinase Nek9 (NEK9, Homo sapiens, UniProt Q8TD19)
One construct used (Q8TD19 1-979): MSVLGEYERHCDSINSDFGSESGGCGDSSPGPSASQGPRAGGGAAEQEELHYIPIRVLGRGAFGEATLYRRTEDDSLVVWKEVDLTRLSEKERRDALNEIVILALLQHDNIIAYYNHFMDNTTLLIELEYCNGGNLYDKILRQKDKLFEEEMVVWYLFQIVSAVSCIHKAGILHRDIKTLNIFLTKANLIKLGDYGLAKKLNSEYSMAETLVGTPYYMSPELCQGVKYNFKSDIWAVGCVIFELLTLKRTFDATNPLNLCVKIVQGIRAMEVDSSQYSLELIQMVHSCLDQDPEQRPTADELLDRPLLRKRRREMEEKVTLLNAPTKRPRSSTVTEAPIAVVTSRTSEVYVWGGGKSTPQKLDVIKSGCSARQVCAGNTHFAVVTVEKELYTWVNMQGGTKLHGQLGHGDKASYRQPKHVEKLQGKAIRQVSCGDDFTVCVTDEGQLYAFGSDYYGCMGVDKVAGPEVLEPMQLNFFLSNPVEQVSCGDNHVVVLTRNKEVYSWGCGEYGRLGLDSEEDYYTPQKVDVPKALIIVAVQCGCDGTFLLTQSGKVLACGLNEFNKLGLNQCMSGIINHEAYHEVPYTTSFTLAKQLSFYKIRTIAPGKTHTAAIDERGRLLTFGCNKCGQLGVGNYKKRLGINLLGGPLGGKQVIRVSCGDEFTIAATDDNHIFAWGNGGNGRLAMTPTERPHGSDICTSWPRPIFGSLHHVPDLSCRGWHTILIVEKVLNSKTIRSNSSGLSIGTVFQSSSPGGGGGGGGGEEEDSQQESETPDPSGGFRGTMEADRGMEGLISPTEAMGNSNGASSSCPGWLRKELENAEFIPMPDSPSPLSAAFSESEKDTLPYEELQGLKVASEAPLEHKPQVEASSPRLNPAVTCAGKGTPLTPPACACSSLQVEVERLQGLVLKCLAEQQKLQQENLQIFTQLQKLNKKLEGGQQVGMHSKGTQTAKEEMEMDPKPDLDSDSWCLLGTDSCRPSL

FC(F)(F)Oc1cccc(-c2cnc3ccc(-c4ccncc4)nn23)c1  remaining binding (cell-free assay, competition with immobilised ligand; 5 µM): 91%
Cn1nc(C(=O)NCc2ccc(C(=O)O)cc2)cc1-c1ccc2[nH]ccc2c1  remaining binding (cell-free assay, competition with immobilised ligand; 0.1 µM): 99%
F[C@@H]1CCN(c2nccc(-c3cnn4ncccc34)n2)C1  remaining binding (binding; 1 µM): 100%
Cc1cc(NC(=O)c2cccc(S(F)(F)(F)(F)F)c2)cc(-n2ccn3nc(-c4cccnc4)cc23)c1  remaining binding (cell-free assay, competition with immobilised ligand; 1 µM): 100%
O=C(NCC1CCOCC1)c1n[nH]cc1NC(=O)c1c(F)cccc1F  remaining binding (binding, competition with immobilised ligand; 1 µM): 92%
CN(C)C(=O)Cn1cc(-c2nc([C@@](C)(c3ccc(-c4cnc(N)nc4)cc3)C3CC3)no2)cn1  remaining binding (cell-free assay, competition with immobilised ligand; 1 µM): 95%
COc1ncc2cc3ccccc3nc2c1C#N  remaining binding (cell-free assay, competition with immobilised ligand; 5 µM): 95%
Cc1cnc(Nc2ccc(C(=O)N3CCC(N4CCCC4)CC3)cc2)nc1-c1cc2ccccc2s1  remaining binding (binding, competition with immobilised ligand; 1 µM): 14%
c1cnn2ncc(-c3ccnc(N4CCC45COC5)n3)c2c1  remaining binding (binding; 1 µM): 82%
C[C@H](c1ccc(F)cc1)N(Cc1cccc(C(=O)O)c1)C(=O)c1cnc2ccccc2c1  remaining binding (cell-free assay, competition with immobilised ligand; 1 µM): 100%
CCN1CCN(Cc2ccc(C(=O)Nc3ccc(C)c(Oc4ccc5c(c4)CC(=O)N5)c3)cc2C(F)(F)F)CC1  remaining binding (binding, competition with immobilised ligand; 1 µM): 100%
Cc1cc(-n2nc(Cc3cc(F)cc(C(F)(F)F)c3)nc2C)ccc1C(N)=O  remaining binding (cell-free assay, competition with immobilised ligand; 1 µM): 100%
CN(C)c1nccc(-c2cnc3ncccn23)n1  remaining binding (binding; 1 µM): 88%
O=C(NCCCN1CCOCC1)c1ccc(Nc2ncc(Cl)c(-c3ccc(Cl)s3)n2)cc1  remaining binding (binding, competition with immobilised ligand; 1 µM): 13%
N[C@@H]1CCN(c2nccc(-c3cnn4ncccc34)n2)C1  remaining binding (binding; 1 µM): 100%
O=C(NCCCN1CCOCC1)c1ccc(Nc2nccc(-c3cc4ccccc4s3)n2)cc1  remaining binding (binding, competition with immobilised ligand; 1 µM): 73%
C[C@H]1CCN(c2nccc(-c3cnn4ncccc34)n2)C1  remaining binding (binding; 1 µM): 100%
Cc1c(C(=O)O)cc(-c2ccc(C3CCNCC3)cc2)c2ccc(-c3ccc(C(F)(F)F)cc3)cc12  remaining binding (binding, competition with immobilised ligand; 1 µM): 100%
CN(CCCC(F)(F)F)c1nccc(-c2cnn3ncccc23)n1  remaining binding (binding; 1 µM): 100%
Cc1c(NC(=O)c2cc(C(N)=O)nc3cc(F)ccc23)c(C(F)(F)F)nn1Cc1ccc(C#N)cc1  remaining binding (cell-free assay, competition with immobilised ligand; 1 µM): 95%
COc1cnc(Nc2cccc(S(N)(=O)=O)c2)nc1N1CCN(c2ccccc2)C(=O)C1  remaining binding (binding, competition with immobilised ligand; 1 µM): 99%
CN(c1nccc(-c2cnn3ncccc23)n1)C1CC1  remaining binding (binding; 1 µM): 100%
